# The source made the active and inactive calls. No cut-off for these calls is given here.
# Tests used:
# [1] = Induction of IFN-gamma secretion in human CD161+ CD3+ NKT cells at 10 ug/ml after 18 hrs relative to basal level; type: functional
# How it was run: (§1)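 Human Vα24i NKT cell lines were expanded for 10 days on irradiated (3,000 rad) autologous immature DCs with 10 units/ml IL-2. The cells (1 × 10^5) were cocultured with 5 × 10^4 irradiated immature CD14+ DCs plus glycolipid at 10 μg/ml. Supernatants were collected at 18 h and read on a 22-plex Luminex bead panel. Triplicates, mean ± SD.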
# Mus musculus [2] = assay: Induction of IFN-gamma secretion in BALB/c mouse serum at 2 ug, iv after 18 hrs relative to control; type: functional
# How it was run: (§2)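 BALB/c mice received an i.v. injection of 100 μl of glycolipid diluted to 20 μg/ml in saline from DMSO stock, with 1% DMSO as vehicle. Serum cytokines/chemokines were measured at 2 and 18 h after injection.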
# Mus musculus [3] = assay: Induction of IL13 secretion in BALB/c mouse serum at 2 ug, iv after 2 hrs relative to control; type: functional; how it was run: as §2
# [4] = Induction of IL13 secretion in human CD161+ CD3+ NKT cells at 10 ug/ml after 18 hrs relative to basal level; type: functional; how it was run: as §1
# Mus musculus [5] = assay: Induction of MIPbeta secretion in BALB/c mouse serum at 2 ug, iv after 2 hrs relative to control; type: functional; how it was run: as §2
# TC1 = assay: Antitumor activity in TC1 cells xenografted C57BL/6 mouse assessed as suppression of tumor growth at 2 ug, iv; type: functional, cell-based
# How it was run: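 C57BL/6 mice (n = 5/group) were inoculated i.v. with TC-1 lung cancer cells. They were then treated i.v. with 2 μg glycolipid per mouse, or 100 μl of 1% DMSO, twice weekly for 4 weeks. Kaplan–Meier survival and body weight were followed, with tumor-free mice as an additional control.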
# [6] = Induction of IL2 secretion in human CD161+ CD3+ NKT cells at 10 ug/ml after 18 hrs relative to basal level; type: functional; how it was run: as §1
# Mus musculus [7] = assay: Induction of IL10 secretion in BALB/c mouse serum at 2 ug, iv after 18 hrs relative to control; type: functional; how it was run: as §2
# [8] = Induction of RANTES secretion in human CD161+ CD3+ NKT cells at 10 ug/ml after 18 hrs relative to basal level; type: functional; how it was run: as §1
# Mus musculus [9] = assay: Induction of IL6 secretion in BALB/c mouse serum at 2 ug, iv after 2 hrs relative to control; type: functional; how it was run: as §2
# [10] = Induction of IL6 secretion in human CD161+ CD3+ NKT cells at 10 ug/ml after 18 hrs relative to basal level; type: functional; how it was run: as §1
# [11] = Induction of IL12p40 secretion in human CD161+ CD3+ NKT cells at 10 ug/ml after 18 hrs relative to basal level; type: functional; how it was run: as §1
# [12] = Induction of MCP1 secretion in human CD161+ CD3+ NKT cells at 10 ug/ml after 18 hrs relative to basal level; type: functional; how it was run: as §1
# Mus musculus [13] = assay: Induction of GM-CSF secretion in BALB/c mouse serum at 2 ug, iv after 2 hrs relative to control; type: functional; how it was run: as §2
# [14] = Induction of TNFalpha secretion in human CD161+ CD3+ NKT cells at 10 ug/ml after 18 hrs relative to basal level; type: functional; how it was run: as §1
# Mus musculus [15] = assay: Induction of IL1-beta secretion in BALB/c mouse serum at 2 ug, iv after 18 hrs relative to control; type: functional; how it was run: as §2
# Mus musculus [16] = assay: Induction of IL12p40 secretion in BALB/c mouse serum at 2 ug, iv after 18 hrs relative to control; type: functional; how it was run: as §2
# Mus musculus [17] = assay: Induction of IL3 secretion in BALB/c mouse serum at 2 ug, iv after 2 hrs relative to control; type: functional; how it was run: as §2
# [18] = Induction of GM-CSF secretion in human CD161+ CD3+ NKT cells at 10 ug/ml after 18 hrs relative to basal level; type: functional; how it was run: as §1
# [19] = Induction of IL4 secretion in human CD161+ CD3+ NKT cells at 10 ug/ml after 18 hrs relative to basal level; type: functional; how it was run: as §1
# Mus musculus [20] = assay: Induction of MCP1 secretion in BALB/c mouse serum at 2 ug, iv after 2 hrs relative to control; type: functional; how it was run: as §2
# Mus musculus [21] = assay: Induction of IL12p70 secretion in BALB/c mouse serum at 2 ug, iv after 18 hrs relative to control; type: functional; how it was run: as §2
# [22] = Induction of IL3 secretion in human CD161+ CD3+ NKT cells at 10 ug/ml after 18 hrs relative to basal level; type: functional; how it was run: as §1
# [23] = Induction of IL12p70 secretion in human CD161+ CD3+ NKT cells at 10 ug/ml after 18 hrs relative to basal level; type: functional; how it was run: as §1
# 4T1 = assay: Antitumor activity in mouse 4T1 cells xenografted BALB/c mouse assessed as suppression of tumor growth at 2 ug, iv; type: functional, cell-based
# How it was run: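 BALB/c mice (n = 6) were inoculated s.c. with 4T1 breast cancer cells. From day 3 they were treated i.v. with glycolipid or vehicle twice weekly for 4 weeks. Tumor volume was recorded every 3 days for 1 month, and survival was monitored up to 54 days.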
# [24] = Induction of IL10 secretion in human CD161+ CD3+ NKT cells at 10 ug/ml after 18 hrs relative to basal level; type: functional; how it was run: as §1
# Mus musculus [25] = assay: Induction of TNFalpha secretion in BALB/c mouse serum at 2 ug, iv after 18 hrs relative to control; type: functional; how it was run: as §2
# [26] = Induction of IL15 secretion in human CD161+ CD3+ NKT cells at 10 ug/ml after 18 hrs relative to basal level; type: functional; how it was run: as §1
# [27] = Induction of MIPalpha secretion in human CD161+ CD3+ NKT cells at 10 ug/ml after 18 hrs relative to basal level; type: functional; how it was run: as §1
# Mus musculus [28] = assay: Induction of KC secretion in BALB/c mouse serum at 2 ug, iv after 2 hrs relative to control; type: functional; how it was run: as §2
# Mus musculus [29] = assay: Induction of RANTES secretion in BALB/c mouse serum at 2 ug, iv after 2 hrs relative to control; type: functional; how it was run: as §2
# Mus musculus [30] = assay: Induction of IL2 secretion in BALB/c mouse serum at 2 ug, iv after 2 hrs relative to control; type: functional; how it was run: as §2
# [31] = Induction of IL8 secretion in human CD161+ CD3+ NKT cells at 10 ug/ml after 18 hrs relative to basal level; type: functional; how it was run: as §1
# Mus musculus [32] = assay: Induction of IL4 secretion in BALB/c mouse serum at 2 ug, iv after 2 hrs relative to control; type: functional; how it was run: as §2
# NKT = assay: Stimulation of cell expansion of human invariant CD161+/ Valpha24+/ CD56+/ CD3+ NKT cells by flow cytometry method; type: functional, cell-based
# How it was run: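 CD56+ NK/NKT mixtures (2 × 10^6) were isolated from human leukopaks with anti-CD56 microbeads. They were cocultured with 4 × 10^5 autologous immature CD14+ DCs pulsed with glycolipid at 3 μg/ml, or with 0.3% DMSO, on day 2 for 18 h. Suspension cells were then transferred and kept in 100 units/ml IL-2 with fresh medium every 3 days. On day 9, CD161+/Vα24TCR+ cells were gated by flow cytometry and total Vα24i NKT cells counted. Triplicates, mean ± SD.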
structure (smiles),measurement,setting,value
CCCCCCCCCCCCCCC[C@@H](O)[C@H](CO[C@H]1O[C@H](C(=O)O)[C@H](O)[C@H](O)[C@H]1O)NC(=O)CCCCCCCCCCCCC,Activity,[1],2.4
same,Activity,Mus musculus [2],3.1
same,Activity,Mus musculus [3],2.3
same,Activity,[4],2
same,Activity,Mus musculus [5],1.4
same,Activity,TC1,Active
same,Activity,[6],1.3
same,Activity,Mus musculus [7],1.1
same,Activity,[8],2.4
same,Activity,Mus musculus [9],1.7
same,Activity,[10],2.3
same,Activity,[11],1.9
same,Activity,[12],1.7
same,Activity,Mus musculus [13],4.9
same,Activity,[14],5.5
same,Activity,Mus musculus [15],2
same,Activity,Mus musculus [16],1.9
same,Activity,Mus musculus [17],2.8
same,Activity,[18],2.9
same,Activity,[19],2.9
same,Activity,Mus musculus [20],5.6
same,Activity,Mus musculus [21],1.2
same,Activity,[22],1.7
same,Activity,[23],1.7
same,Activity,4T1,Active
same,Activity,[24],1.7
same,Activity,Mus musculus [25],6
same,Activity,[26],2
same,Activity,[27],3.5
same,Activity,Mus musculus [28],7.6
same,Activity,Mus musculus [29],0.9
same,Activity,Mus musculus [30],17.2
same,Activity,[31],2.3
same,Activity,Mus musculus [32],26.8
CCCCCCCCCCCCCC[C@@H](O)[C@@H](O)[C@H](CO[C@H]1O[C@H](CO)[C@H](O)[C@H](O)[C@H]1O)NC(=O)CCCCCCCCCc1ccccc1,Activity,[1],4.2
same,Activity,[4],1.6
same,Activity,TC1,Active
same,Activity,[6],3.4
same,Activity,[8],2.1
same,Activity,[10],1.6
same,Activity,[11],1.4
same,Activity,[12],1.5
same,Activity,NKT,Active
same,Activity,[14],5.6
same,Activity,[18],3.4
same,Activity,[19],3.2
same,Activity,[22],1.8
same,Activity,[23],2.3
same,Activity,4T1,Active
same,Activity,[24],1.4
same,Activity,[26],2.3
same,Activity,[27],3.4
same,Activity,[31],2.2
CCCCCCCCCCCCCC[C@@H](O)[C@@H](O)[C@H](CO[C@H]1O[C@H](CO)[C@H](O)[C@H](O)[C@H]1O)NC(=O)CCc1ccc(CC(C)C)cc1,Activity,[1],1.9
same,Activity,[4],1.4
same,Activity,[6],1.3
same,Activity,[8],1.3
same,Activity,[10],2.1
same,Activity,[11],1.8
same,Activity,[12],0.9
same,Activity,NKT,Active
same,Activity,[14],1.9
same,Activity,[18],3.8
same,Activity,[19],2.2
same,Activity,[22],1.9
same,Activity,[23],1.8
same,Activity,[24],2.2
same,Activity,[26],2.2
same,Activity,[27],2.8
same,Activity,[31],5.5
CCCCCCCCCCCCCC[C@@H](O)[C@@H](O)[C@H](CO[C@H]1O[C@H](CO)[C@H](O)[C@H](O)[C@H]1O)NC(=O)CCCc1ccccc1,Activity,[1],2.1
same,Activity,[4],1.6
same,Activity,[6],1.4
same,Activity,[8],1.5
same,Activity,[10],1.6
same,Activity,[11],1.4
same,Activity,[12],1
same,Activity,[14],3.3
same,Activity,[18],2.8
same,Activity,[19],1.9
same,Activity,[22],1.8
same,Activity,[23],1.2
same,Activity,[24],1.3
same,Activity,[26],2.2
same,Activity,[27],3.2
same,Activity,[31],1.6

# Source: ChEMBL document CHEMBL1145518, “Potent immune-modulating and anticancer effects of NKT cell stimulatory glycolipids” (2007)
